How the values were obtained:
Format in all cases: functional
HCT-15 = test: Antitumor activity against human HCT15 cells after 48 hrs by SRB assay; settings: HCT-15, 48 h
How it was run: (§1)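 NCI 60-cell-line secondary screen. Cells were exposed continuously to drug for 48 h at five concentration levels (100, 10, 1.0, 0.1 and 0.01). Growth was estimated by sulforhodamine B protein staining. GI50 is the concentration giving a 50% reduction in net protein increase versus untreated control cells over the incubation. TGI (total growth inhibition) and LC50 (50% cell kill) were also derived.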

SK-MEL-28 = test: Antitumor activity against human SK-MEL-28 cells after 48 hrs by SRB assay; settings: SK-MEL-28, 48 h; for CC50: read-out: LC50 (the source's name); how it was run: as §1
M14 = test: Antitumor activity against human M14 cells after 48 hrs by SRB assay; settings: M14, 48 h; for CC50: read-out: LC50 (the source's name); how it was run: as §1
HCC 2998 = test: Antitumor activity against human HCC2998 cells after 48 hrs by SRB assay; settings: HCC 2998, 48 h; for CC50: read-out: LC50 (the source's name)
How it was run: (§2)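 NCI 60-cell-line secondary screen: continuous drug exposure for 48 h at five concentration levels (100, 10, 1.0, 0.1 and 0.01). Cell growth was estimated by sulforhodamine B (SRB) protein staining. GI50 is the concentration giving a 50% reduction in net protein increase relative to untreated control cells during the incubation. TGI and LC50 were derived from the same data.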

SK-MEL-2 = test: Antitumor activity against human SK-MEL-2 cells after 48 hrs by SRB assay; settings: SK-MEL-2, 48 h; for CC50: read-out: LC50 (the source's name); how it was run: as §1
NCI-H226 = test: Antitumor activity against human NCI-H226 cells after 48 hrs by SRB assay; settings: NCI-H226, 48 h; how it was run: as §1
T47D = test: Antitumor activity against human T47D cells after 48 hrs by SRB assay; settings: for CC50: read-out: LC50 (the source's name)
How it was run: (§3)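 NCI 60-cell-line secondary screen. Continuous 48 h exposure at five concentration levels. Cell growth estimated by sulforhodamine B protein staining. GI50 taken as the concentration giving 50% reduction in net protein increase relative to untreated control cells over the incubation. TGI (total growth inhibition) and LC50 (50% cell kill) were also derived.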

DU-145 = test: Antitumor activity against human DU145 cells after 48 hrs by SRB assay; settings: DU-145, 48 h; for CC50: read-out: LC50 (the source's name); how it was run: as §1
SNB-75 = test: Antitumor activity against human SNB75 cells after 48 hrs by SRB assay; settings: SNB-75, 48 h; for CC50: read-out: LC50 (the source's name); how it was run: as §1
RPMI-8226 = test: Antitumor activity against human RPMI8226 cells after 48 hrs by SRB assay; settings: RPMI-8226, 48 h; for CC50: read-out: LC50 (the source's name); how it was run: as §1
ACHN = test: Antitumor activity against human ACHN cells after 48 hrs by SRB assay; settings: for CC50: read-out: LC50 (the source's name); how it was run: as §1
IGROV-1 = test: Antitumor activity against human IGROV1 cells after 48 hrs by SRB assay; settings: IGROV-1, 48 h; for CC50: read-out: LC50 (the source's name); how it was run: as §1
786-0 = test: Antitumor activity against human 786-0 cells after 48 hrs by SRB assay; settings: 786-0, 48 h; for CC50: read-out: LC50 (the source's name); how it was run: as §1
CCRF-CEM = test: Antitumor activity against human CCRF-CEM cells after 48 hrs by SRB assay; settings: for CC50: read-out: LC50 (the source's name); how it was run: as §1
NCI-H23 = test: Antitumor activity against human NCI-H23 cells after 48 hrs by SRB assay; settings: NCI-H23, 48 h; how it was run: as §1
OVCAR-3 = test: Antitumor activity against human OVCAR3 cells after 48 hrs by SRB assay; settings: OVCAR-3, 48 h; for CC50: read-out: LC50 (the source's name); how it was run: as §1
NCI-H460 = test: Antitumor activity against human NCI-H460 cells after 48 hrs by SRB assay; settings: NCI-H460, 48 h; for CC50: read-out: LC50 (the source's name); how it was run: as §1
HL-60(TB) = test: Antitumor activity against human HL-60(TB) cells after 48 hrs by SRB assay; settings: HL-60, 48 h; how it was run: as §2
Malme-3M = test: Antitumor activity against human MALME-3M cells after 48 hrs by SRB assay; settings: for CC50: read-out: LC50 (the source's name); how it was run: as §1
MCF7 = test: Antitumor activity against human MCF7 cells after 48 hrs by SRB assay; settings: MCF7, 48 h; for CC50: read-out: LC50 (the source's name); how it was run: as §1
RXF 393 = test: Antitumor activity against human RXF393 cells after 48 hrs by SRB assay; settings: RXF 393, 48 h; for CC50: read-out: LC50 (the source's name); how it was run: as §1
NCI-H522 = test: Antitumor activity against human NCI-H522 cells after 48 hrs by SRB assay; settings: NCI-H522, 48 h; how it was run: as §1
SW-620 = test: Antitumor activity against human SW620 cells after 48 hrs by SRB assay; settings: SW-620, 48 h; for CC50: read-out: LC50 (the source's name); how it was run: as §3
LOX IMVI = test: Antitumor activity against human LOXIMVI cells after 48 hrs by SRB assay; settings: for CC50: read-out: LC50 (the source's name); how it was run: as §1
COLO 205 = test: Antitumor activity against human COLO205 cells after 48 hrs by SRB assay; settings: COLO 205, 48 h; for CC50: read-out: LC50 (the source's name); how it was run: as §1
BT-549 = test: Antitumor activity against human BT549 cells after 48 hrs by SRB assay; settings: BT-549, 48 h; for CC50: read-out: LC50 (the source's name); how it was run: as §1
SK-MEL-5 = test: Antitumor activity against human SK-MEL-5 cells after 48 hrs by SRB assay; settings: SK-MEL-5, 48 h; for CC50: read-out: LC50 (the source's name); how it was run: as §1
HT-29 = test: Antitumor activity against human HT-29 cells after 48 hrs by SRB assay; settings: HT-29, 48 h; how it was run: as §1
UO-31 = test: Antitumor activity against human UO31 cells after 48 hrs by SRB assay; settings: UO-31, 48 h; for CC50: read-out: LC50 (the source's name); how it was run: as §3

## COC(=O)c1ccc2c(c1)nc(-c1ccc(Cl)cc1)n2-c1cc(C(C)(C)C)[nH]n1
HCT-15
  GI50: 4.36 µM
  LC50 (50% cell kill): > 100 µM
  TGI: > 100 µM
SK-MEL-28
  GI50: 3.38 µM
  TGI: 15.5 µM
  CC50: 0.552 µM
M14
  GI50: 2.9 µM
  TGI: 8.22 µM
  CC50: 0.758 µM
HCC 2998
  GI50: 3.9 µM
  TGI: 19.8 µM
  CC50: > 100 µM
SK-MEL-2
  GI50: 3.89 µM
  TGI: 18.1 µM
  CC50: > 100 µM
NCI-H226
  GI50: 4.09 µM
  LC50 (50% cell kill): > 100 µM
  TGI: 44 µM
T47D
  GI50: 3.64 µM
  TGI: > 100 µM
  CC50: > 100 µM
DU-145
  GI50: 3.7 µM
  TGI: 25.8 µM
  CC50: > 100 µM
SNB-75
  GI50: 2.14 µM
  TGI: 12.6 µM
  CC50: > 100 µM
RPMI-8226
  GI50: 3.93 µM
  TGI: 19 µM
  CC50: > 100 µM
ACHN
  GI50: 3 µM
  TGI: 9.34 µM
  CC50: > 100 µM
IGROV-1
  GI50: 3.64 µM
  TGI: 25 µM
  CC50: > 100 µM
786-0
  GI50: 3.62 µM
  TGI: 32 µM
  CC50: > 100 µM
CCRF-CEM
  GI50: 4.91 µM
  TGI: > 100 µM
  CC50: > 100 µM
NCI-H23
  GI50: 3.42 µM
  LC50 (50% cell kill): > 100 µM
  TGI: 36 µM
OVCAR-3
  GI50: 2.35 µM
  TGI: 6.13 µM
  CC50: 0.915 µM
NCI-H460
  GI50: 2.95 µM
  TGI: 8.81 µM
  CC50: > 100 µM
HL-60(TB)
  GI50: 4.03 µM
  LC50: > 100 µM
  TGI: 11.2 µM
Malme-3M
  GI50: 3.25 µM
  TGI: 15.6 µM
  CC50: > 100 µM
MCF7
  GI50: 2.79 µM
  TGI: 12.3 µM
  CC50: > 100 µM
RXF 393
  GI50: 1.57 µM
  TGI: 5.77 µM
  CC50: 0.569 µM
NCI-H522
  GI50: 3.21 µM
  LC50 (50% cell kill): > 100 µM
  TGI: 20.3 µM
SW-620
  GI50: 3.24 µM
  TGI: > 100 µM
  CC50: > 100 µM
LOX IMVI
  GI50: 3.7 µM
  TGI: 14.5 µM
  CC50: 0.429 µM
COLO 205
  GI50: 2.29 µM
  TGI: 6.04 µM
  CC50: 0.463 µM
BT-549
  GI50: 3.35 µM
  TGI: 11.2 µM
  CC50: 0.595 µM
SK-MEL-5
  GI50: 2.02 µM
  TGI: 5.1 µM
  CC50: 0.186 µM
HT-29
  GI50: 3.65 µM
  LC50 (50% cell kill): > 100 µM
  TGI: 15.4 µM
UO-31
  GI50: 3.35 µM
  TGI: 44.1 µM
  CC50: > 100 µM

## COC(=O)c1ccc2c(c1)nc(-c1cc3ccccc3[nH]c1=O)n2-c1cc(C(C)(C)C)[nH]n1
HCT-15
  LC50 (50% cell kill): > 100 µM
  TGI: > 100 µM
SK-MEL-28
  TGI: > 100 µM
  CC50: > 100 µM
M14
  TGI: > 100 µM
  CC50: > 100 µM
HCC 2998
  CC50: > 100 µM
SK-MEL-2
  GI50: 2.25 µM
  TGI: > 100 µM
  CC50: > 100 µM
NCI-H226
  GI50: 7 µM
  LC50 (50% cell kill): > 100 µM
  TGI: > 100 µM
T47D
  GI50: > 100 µM
  TGI: > 100 µM
  CC50: > 100 µM
DU-145
  GI50: 2.37 µM
  TGI: > 100 µM
  CC50: > 100 µM
SNB-75
  GI50: 5.42 µM
  TGI: 41.5 µM
  CC50: > 100 µM
RPMI-8226
  GI50: 0.167 µM
  TGI: 0.987 µM
  CC50: > 100 µM
ACHN
  GI50: > 100 µM
  TGI: > 100 µM
  CC50: > 100 µM
IGROV-1
  GI50: 0.965 µM
  TGI: > 100 µM
  CC50: > 100 µM
786-0
  GI50: 5.81 µM
  TGI: > 100 µM
  CC50: > 100 µM
CCRF-CEM
  GI50: 0.585 µM
  TGI: > 100 µM
  CC50: > 100 µM
NCI-H23
  GI50: 2.78 µM
  LC50 (50% cell kill): > 100 µM
  TGI: > 100 µM
OVCAR-3
  GI50: 6.27 µM
  TGI: > 100 µM
  CC50: > 100 µM
NCI-H460
  GI50: 0.63 µM
  TGI: > 100 µM
  CC50: > 100 µM
HL-60(TB)
  GI50: 0.322 µM
  LC50: > 100 µM
Malme-3M
  GI50: 2.63 µM
  TGI: > 100 µM
  CC50: > 100 µM
MCF7
  GI50: > 100 µM
  TGI: > 100 µM
  CC50: > 100 µM
RXF 393
  GI50: 2.16 µM
  TGI: 8.86 µM
  CC50: > 100 µM
NCI-H522
  GI50: 0.928 µM
  LC50 (50% cell kill): > 100 µM
  TGI: > 100 µM
SW-620
  TGI: > 100 µM
  CC50: > 100 µM
LOX IMVI
  GI50: 1.24 µM
  CC50: > 100 µM
COLO 205
  TGI: > 100 µM
  CC50: > 100 µM
BT-549
  GI50: 4.88 µM
  TGI: 66.2 µM
  CC50: > 100 µM
SK-MEL-5
  GI50: 2.3 µM
  TGI: > 100 µM
  CC50: > 100 µM
HT-29
  GI50: 1.34 µM
  LC50 (50% cell kill): > 100 µM
  TGI: > 100 µM
UO-31
  GI50: 0.533 µM
  TGI: > 100 µM
  CC50: > 100 µM

— ChEMBL document CHEMBL1821569, “Synthesis of novel 1,2,5-trisubstituted benzimidazoles as potential antitumor agents” (2011)
